Source: ChEMBL document CHEMBL4190362, “Synthesis, biological evaluation and quantitative structure-active relationships of 1,3-thiazolidin-4-one derivatives. A promising chemical scaffold endowed with high antifungal potency and low cytotoxicity” (Eur J Med Chem, 2017)

Legend:
Format in all cases: functional
[1] = test system: Klebsiella oxytoca; assay: Antibacterial activity against Klebsiella oxytoca assessed as inhibition of microbial growth incubated for 18 to 22 hrs by broth microdilution method
Summary of the method: (§1)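 Broth microdilution in Mueller-Hinton II broth following NCCLS recommendations; compounds dissolved in DMSO.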

[2] = test system: Candida parapsilosis; assay: Antifungal activity against Candida parapsilosis clinical isolates assessed as inhibition of microbial growth incubated for 24 hrs by broth microdilution method; conditions: Lodderomyces parapsilosis
Summary of the method: (§2)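 Twenty-two clinical Candida isolates (8 C. albicans, 4 C. glabrata, 3 C. tropicalis, 3 C. krusei, 2 C. parapsilosis, 2 C. sake) were identified by colony morphology and biochemistry and subcultured at 35 °C for purity. Compounds were dissolved in DMSO and tested by broth microdilution in Sabouraud dextrose broth per NCCLS/CLSI/EUCAST guidance. Values are geometric mean MIC per species (µg/mL).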

[3] = test system: Staphylococcus aureus; assay: Antibacterial activity against Staphylococcus aureus assessed as inhibition of microbial growth incubated for 18 to 22 hrs by broth microdilution method; summary of the method: as §1
[4] = test system: Candida albicans; assay: Antifungal activity against Candida albicans clinical isolates assessed as inhibition of microbial growth incubated for 24 hrs by broth microdilution method; summary of the method: as §2
[5] = test system: Enterobacter; assay: Antibacterial activity against Enterobacter spp. assessed as inhibition of microbial growth incubated for 18 to 22 hrs by broth microdilution method; summary of the method: as §1
[6] = test system: Staphylococcus warneri; assay: Antibacterial activity against Staphylococcus warneri assessed as inhibition of microbial growth incubated for 18 to 22 hrs by broth microdilution method; summary of the method: as §1
[7] = test system: [Candida] sake; assay: Antifungal activity against Candida sake clinical isolates assessed as inhibition of microbial growth incubated for 24 hrs by broth microdilution method; conditions: Fermentozyma sake; summary of the method: as §2
[8] = test system: Nakaseomyces glabratus; assay: Antifungal activity against Candida glabrata clinical isolates assessed as inhibition of microbial growth incubated for 24 hrs by broth microdilution method; summary of the method: as §2
[9] = test system: Proteus mirabilis; assay: Antibacterial activity against Proteus mirabilis assessed as inhibition of microbial growth incubated for 18 to 22 hrs by broth microdilution method; summary of the method: as §1
[10] = test system: Escherichia coli; assay: Antibacterial activity against Escherichia coli assessed as inhibition of microbial growth incubated for 18 to 22 hrs by broth microdilution method; summary of the method: as §1
[11] = test system: Candida tropicalis; assay: Antifungal activity against Candida tropicalis clinical isolates assessed as inhibition of microbial growth incubated for 24 hrs by broth microdilution method; summary of the method: as §2
[12] = test system: Pichia kudriavzevii; assay: Antifungal activity against Candida krusei clinical isolates assessed as inhibition of microbial growth incubated for 24 hrs by broth microdilution method; summary of the method: as §2
[13] = test system: Enterococcus faecalis; assay: Antibacterial activity against Streptococcus faecalis assessed as inhibition of microbial growth incubated for 18 to 22 hrs by broth microdilution method; summary of the method: as §1

Row | SMILES | MIC [1] [µg/mL] | MIC [2] [µg/mL] | MIC [3] [µg/mL] | MIC [4] [µg/mL] | MIC [5] [µg/mL] | MIC [6] [µg/mL] | MIC [7] [µg/mL] | MIC [8] [µg/mL] | MIC [9] [µg/mL] | MIC [10] [µg/mL] | MIC [11] [µg/mL] | MIC [12] [µg/mL] | MIC [13] [µg/mL]
1 | O=C1CS/C(=N/N=C\c2ccccc2)N1Cc1ccccc1 | ≥ 256 | 4 | ≥ 256 | 4 | ≥ 256 | ≥ 256 | 16 | 4 | ≥ 256 | ≥ 256 | 16 | 16 | ≥ 256
2 | O=C1CS/C(=N/N=C\c2ccccn2)N1Cc1ccccc1 | ≥ 256 | 16 | ≥ 256 | 4 | ≥ 256 | ≥ 256 | 2 | 4 | ≥ 256 | ≥ 256 | 4 | 4 | ≥ 256
3 | C/C(=N/N=C1/SCC(=O)N1Cc1ccccc1)c1ccc([N+](=O)[O-])cc1 | ≥ 256 | 4 | ≥ 256 | 8 | ≥ 256 | ≥ 256 | 8 | 4 | ≥ 256 | ≥ 256 | 8 | 4 | ≥ 256
4 | O=C1CS/C(=N/N=C\c2ccco2)N1Cc1ccccc1 | ≥ 256 | 4 | ≥ 256 | 8 | ≥ 256 | ≥ 256 | 4 | 4 | ≥ 256 | ≥ 256 | 8 | 4 | ≥ 256
5 | C/C(=N/N=C1/SCC(=O)N1Cc1ccccc1)c1ccccc1 | ≥ 256 | 4 | ≥ 256 | 8 | ≥ 256 | ≥ 256 | 4 | 4 | ≥ 256 | ≥ 256 | 128 | 4 | ≥ 256
6 | C/C(=N/N=C1/SCC(=O)N1Cc1ccccc1)c1cccs1 | ≥ 256 | 8 | ≥ 256 | 2 | ≥ 256 | ≥ 256 | 8 | 4 | ≥ 256 | ≥ 256 | 16 | 4 | ≥ 256
7 | O=C1CS/C(=N/N=C\c2ccc([N+](=O)[O-])cc2)N1Cc1ccccc1 | ≥ 256 | 2 | ≥ 256 | 4 | ≥ 256 | ≥ 256 | 4 | 2 | ≥ 256 | ≥ 256 | 8 | 16 | ≥ 256
8 | O=C1CS/C(=N/N=C\c2cccnc2)N1Cc1ccccc1 | ≥ 256 | 256 | ≥ 256 | 256 | ≥ 256 | ≥ 256 | 256 | 256 | ≥ 256 | ≥ 256 | 256 | 256 | ≥ 256
9 | CC1=C(/C=N\N=C2\SCC(=O)N2Cc2ccccc2)C(C)(C)CC=C1 | ≥ 256 | 4 | ≥ 256 | 4 | ≥ 256 | ≥ 256 | 2 | 4 | ≥ 256 | ≥ 256 | 2 | 4 | ≥ 256
10 | O=C1CS/C(=N/N=C\c2cccs2)N1Cc1ccccc1 | ≥ 256 | 32 | ≥ 256 | 8 | ≥ 256 | ≥ 256 | 32 | 8 | ≥ 256 | ≥ 256 | 8 | 32 | ≥ 256
11 | C/C(=N/N=C1/SCC(=O)N1Cc1ccccc1)c1ccccn1 | ≥ 256 | 256 | ≥ 256 | 256 | ≥ 256 | ≥ 256 | 256 | 16 | ≥ 256 | ≥ 256 | 28 | 256 | ≥ 256
12 | C/C(=N/N=C1\NC(=O)CS1)c1ccc(/C(C)=N\N=C2/NC(=O)CS2)cc1 | ≥ 256 | 2 | ≥ 256 | 2 | ≥ 256 | ≥ 256 | 2 | 2 | ≥ 256 | ≥ 256 | 2 | 2 | ≥ 256
